Values joined by “and” are separate entries in the source; they are usually repeats but may differ in a detail not shown here. Equal values may be shown once. Active and inactive are the calls of the source.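 How the source made its calls: active means inhibition of at least 50%, averaged over three replicate wells; inactive means inhibition below 50%.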
tested on: HCV core protein (core106) dimerization, Hepatitis C virus; experiment: HCV core106 dimerization inhibitors, late-stage follow-up, biochemical, AlphaScreen luminescence, single dose 15 µM, powder samples (AID 651576); conditions: AlphaScreen GST/Flag-core106 dimerization, at 15 µM, active compounds read high
Procedure, shortened: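 Assay system – HCV core106 dimerization between GST-tagged and Flag-tagged core106 proteins · Quantity – 150 nM of each tagged core106 protein · Repeats – three replicate wells per compound, averaged · Detection – AlphaScreen luminescence · Read-out – percent inhibition of AlphaScreen signal versus uninhibited protein-only wells · Incubation – protein preincubation 1 h at room temperature, 1 h per bead step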

Row | SMILES | inhibition
1 | Cc1ccc(Cc2c(C)nc3nc(SCC(=O)NCCN4CCN(C(=O)C(C)C)CC4)nn3c2C)cc1 | < 50% (inactive)
2 | Cc1ccc(Cc2c(C)nc3nc(SCC(=O)NCCN4CCCN(C(=O)c5ccc(F)cc5)CC4)nn3c2C)cc1 | < 50% (inactive)
3 | Cc1ccc(Cc2c(C)nc3nc(SCC(=O)NCCN4CCCCCC4)nn3c2C)cc1 | 97% and 82%
4 | Cc1ccc(Cc2c(C)nc3nc(SCC(=O)NCCCCCNC(=O)CSc4nc5nc(C)c(Cc6ccc(C)cc6)c(C)n5n4)nn3c2C)cc1 | 78%
5 | Cc1ccc(Cc2c(C)nc3nc(SCC(=O)N4CCN(Cc5ccc(C)cc5)CC4)nn3c2C)cc1 | 14% (inactive)
6 | Cc1nc2nc(SCC(=O)NCCN3CCOCC3)nn2c(C)c1Cc1ccc(Br)cc1 | < 50% (inactive)
7 | Cc1ccc(Cc2c(C)nc3nc(SCC(=O)NCCN4CCN(S(=O)(=O)c5ccccc5)CC4)nn3c2C)cc1 | 62%
8 | Cc1nc2nc(SCC(=O)NCCCNC(=O)CSc3nc4nc(C)c(Cc5ccncc5)c(C)n4n3)nn2c(C)c1Cc1ccncc1 | < 50% (inactive)
9 | Cc1ccc(Cc2c(C)nc3nc(SCC(=O)NCCN4CCCN(C(=O)OC(C)(C)C)CC4)nn3c2C)cc1 | < 50% (inactive)
10 | CCN(CC)C(=O)CSc1nc2nc(C)c(Cc3ccc(C)cc3)c(C)n2n1 | 11% (inactive)
11 | Cc1ccc(Cc2c(C)nc3nc(SCC(=O)NCCN4CCCN(S(=O)(=O)c5ccc(C)cc5)CC4)nn3c2C)cc1 | 79%
12 | Cc1cccc(Cc2c(C)nc3nc(SCC(=O)NCC(C)NC(=O)CSc4nc5nc(C)c(Cc6cccc(C)c6)c(C)n5n4)nn3c2C)c1 (configuration not stated) | 67%
13 | Cc1ccc(Cc2c(C)nc3nc(SCC(=O)NCc4ccc(CNC(=O)CSc5nc6nc(C)c(Cc7ccc(C)cc7)c(C)n6n5)cc4)nn3c2C)cc1 | 89%
14 | CCN(CC)CCCNC(=O)CSc1nc2nc(C)c(Cc3ccc(C)cc3)c(C)n2n1 | 65%
15 | Cc1ccc(Cc2c(C)nc3nc(SCC(=O)NCCN4CCN(Cc5ccc(Cl)cc5)CC4)nn3c2C)cc1 | 87%
16 | CCCNC(=O)CSc1nc2nc(C)c(Cc3cccc(C)c3)c(C)n2n1 | 33% (inactive)
17 | Cc1ccc(Cc2c(C)nc3nc(SCC(=O)N4C[C@@H]5C[C@H]4CN5C(=O)CSc4nc5nc(C)c(Cc6ccc(C)cc6)c(C)n5n4)nn3c2C)cc1 | 67%
18 | Cc1ccc(Cc2c(C)nc3nc(SCC(=O)NCCN4CCN(CCc5ccccc5)CC4)nn3c2C)cc1 | 65%
19 | Cc1ccc(Cc2c(C)nc3nc(SCC(=O)NCCCNC(=O)CSc4nc5nc(C)c(Cc6ccc(C)cc6)c(C)n5n4)nn3c2C)cc1 | 96%
20 | Cc1ccc(Cc2c(C)nc3nc(SCC(=O)Nc4ccccc4NC(=O)CSc4nc5nc(C)c(Cc6ccc(C)cc6)c(C)n5n4)nn3c2C)cc1 | 80%
21 | Cc1ccc(Cc2c(C)nc3nc(SCC(=O)NCC[N+]4(C)CCOCC4)nn3c2C)cc1 | 46% (inactive)
22 | Cc1ccc(Cc2c(C)nc3nc(SCC(=O)NCCN4CCOCC4)nn3c2C)cc1 | 60%
23 | Cc1ccc(Cc2c(C)nc3nc(SCC(=O)NC4CCCCCCC4)nn3c2C)cc1 | 59%
24 | Cc1nc2nc(SCC(=O)NCCC3=CCCCC3)nn2c(C)c1Cc1ccc(Cl)cc1 | 30% (inactive)
25 | Cc1ccc(Cc2c(C)nc3nc(SCC(=O)NCCN4CCN(Cc5ccc(F)cc5)CC4)nn3c2C)cc1 | 66%
26 | Cc1ccc(Cc2c(C)nc3nc(SCC(=O)N4CCNCC4)nn3c2C)cc1 | 42% (inactive)

Row | SMILES | inhibition
27 | Cc1ccc(Cc2c(C)nc3nc(SCC(=O)NCCCN4CCCCCC4)nn3c2C)cc1 | 16% (inactive)
28 | Cc1ccc(Cc2c(C)nc3nc(SCC(=O)NCC4CCCCN4C(=O)CSc4nc5nc(C)c(Cc6ccc(C)cc6)c(C)n5n4)nn3c2C)cc1 (configuration not stated) | 93%
29 | Cc1ccc(Cc2c(C)nc3nc(SCC(=O)N4CCCC4)nn3c2C)cc1 | 87%
30 | Cc1ccc(Cc2c(C)nc3nc(SCC(=O)NCCC4CCOCC4)nn3c2C)cc1 | < 50% (inactive)
31 | Cc1ccc(Cc2c(C)nc3nc(SCC(=O)NCCC(C)C)nn3c2C)cc1 | 43% (inactive)
32 | Cc1ccc(Cc2c(C)nc3nc(SCC(=O)N(C)C)nn3c2C)cc1 | 51%
33 | Cc1ccc(Cc2c(C)nc3nc(SCC(=O)N4CCN(C(=O)CSc5nc6nc(C)c(Cc7ccc(C)cc7)c(C)n6n5)CC4)nn3c2C)cc1 | 87%
34 | Cc1ccc(Cc2c(C)nc3nc(SCC(=O)NCCN4CCN(S(C)(=O)=O)CC4)nn3c2C)cc1 | < 50% (inactive)
35 | CCCN1CCN(CCNC(=O)CSc2nc3nc(C)c(Cc4ccc(C)cc4)c(C)n3n2)CC1 | < 50% (inactive)
36 | Cc1ccc(Cc2c(C)nc3nc(SCC(=O)NC4CCCC(NC(=O)CSc5nc6nc(C)c(Cc7ccc(C)cc7)c(C)n6n5)C4)nn3c2C)cc1 (configuration not stated) | 98%
37 | CC(=O)N1CCN(CCNC(=O)CSc2nc3nc(C)c(Cc4ccc(C)cc4)c(C)n3n2)CC1 | < 50% (inactive)
38 | Cc1ccc(Cc2c(C)nc3nc(SCC(=O)N4CCCCC4)nn3c2C)cc1 | 41% (inactive)
39 | Cc1ccc(Cc2c(C)nc3nc(SCC(=O)NCCN4CCN(Cc5ccccc5)CC4)nn3c2C)cc1 | 66%
40 | Cc1ccc(Cc2c(C)nc3nc(SCC(=O)NCCN4CCN(C(=O)c5ccccc5)CC4)nn3c2C)cc1 | < 50% (inactive)
41 | Cc1ccc(Cc2c(C)nc3nc(SCC(=O)NC4CCN(C(=O)CSc5nc6nc(C)c(Cc7ccc(C)cc7)c(C)n6n5)CC4)nn3c2C)cc1 | 80%
42 | Cc1ccc(Cc2c(C)nc3nc(SCC(=O)N4CCN(C)CC4)nn3c2C)cc1 | 37% (inactive)
43 | Cc1ccc(Cc2c(C)nc3nc(SCC(=O)NCC[N+]4(Cc5ccc(F)cc5)CCN(Cc5ccc(F)cc5)CC4)nn3c2C)cc1 | < 50% (inactive)
44 | Cc1ccc(Cc2c(C)nc3nc(SCC(=O)NCCC4=CCCCC4)nn3c2C)cc1 | 22% (inactive)
45 | Cc1ccc(Cc2c(C)nc3nc(SCC(=O)NCCN4CCCN(C(=O)c5ccccc5)CC4)nn3c2C)cc1 | < 50% (inactive)
46 | Cc1ccc(Cc2c(C)nc3nc(SCC(=O)N4CCN(Cc5ccc(F)cc5)CC4)nn3c2C)cc1 | 10% (inactive)
47 | Cc1ccc(Cc2c(C)nc3nc(SCC(=O)N4CCSCC4)nn3c2C)cc1 | 63%
48 | Cc1ccc(Cc2c(C)nc3nc(SCC(=O)N[C@H]4CCCN(C(=O)CSc5nc6nc(C)c(Cc7ccc(C)cc7)c(C)n6n5)C4)nn3c2C)cc1 | 85%
49 | Cc1cccc(Cc2c(C)nc3nc(SCC(=O)NC4CCN(C(=O)CSc5nc6nc(C)c(Cc7cccc(C)c7)c(C)n6n5)C4)nn3c2C)c1 (configuration not stated) | 80%
50 | Cc1ccc(Cc2c(C)nc3nc(SCC(=O)NCCN4CCN(C(=O)c5ccc(F)cc5)CC4)nn3c2C)cc1 | < 50% (inactive)
51 | Cc1ccc(Cc2c(C)nc3nc(SCC(=O)NCCCCCCNC(=O)CSc4nc5nc(C)c(Cc6ccc(C)cc6)c(C)n5n4)nn3c2C)cc1 | 88%
52 | Cc1nc2nc(SCC(=O)N(C)CCN3CCOCC3)nn2c(C)c1Cc1ccc(Br)cc1 | 12% (inactive)

Row | SMILES | inhibition
53 | Cc1ccc(Cc2c(C)nc3nc(SCC(=O)NCCN4CCN(C(=O)OC(C)(C)C)CC4)nn3c2C)cc1 | 51%
54 | Cc1ccc(Cc2c(C)nc3nc(SCC(=O)N4CCN(CCc5ccccc5)CC4)nn3c2C)cc1 | 41% (inactive)
55 | Cc1cccc(Cc2c(C)nc3nc(SCC(=O)N4CCCCCC4)nn3c2C)c1 | 71%
56 | Cc1nc2nc(SCC(=O)N3CCN(C(=O)CSc4nc5nc(C)c(Cc6ccc(Br)cc6)c(C)n5n4)CC3)nn2c(C)c1Cc1ccc(Br)cc1 | 25% (inactive)
57 | Cc1ccc(Cc2c(C)nc3nc(SCC(=O)N4CCOCC4)nn3c2C)cc1 | 13% (inactive)
58 | Cc1ccc(Cc2c(C)nc3nc(SCC(=O)NCCCCNC(=O)CSc4nc5nc(C)c(Cc6ccc(C)cc6)c(C)n5n4)nn3c2C)cc1 | 88%
59 | Cc1ccc(Cc2c(CCc3ccccc3)nc3nc(SCC(=O)NCCN4CCOCC4)nn3c2C)cc1 | 44% (inactive)
60 | Cc1nc2nc(SCC(=O)NCCN3CCOCC3)nn2c(C)c1Cc1ccncc1 | -11% (inactive)
61 | Cc1ccc(Cc2c(C)nc3nc(SCC(=O)N4CCCN(C(=O)CSc5nc6nc(C)c(Cc7ccc(C)cc7)c(C)n6n5)CC4)nn3c2C)cc1 | 90%
62 | Cc1ccc(Cc2c(C)nc3nc(SCC(=O)NCCN(C)C)nn3c2C)cc1 | < 50% (inactive)
63 | C#CCN1CCN(CCNC(=O)CSc2nc3nc(C)c(Cc4ccc(C)cc4)c(C)n3n2)CC1 | < 50% (inactive)
64 | CCCNC(=O)CSc1nc2nc(C)c(Cc3ccc(C)cc3)c(C)n2n1 | 38% (inactive)
65 | Cc1ccc(Cc2c(C)nc3nc(SCC(=O)N4CCN(Cc5ccc(Br)cc5)CC4)nn3c2C)cc1 | 43% (inactive)
66 | Cc1ccc(Cc2c(C)nc3nc(SCC(=O)NC4CCC(NC(=O)CSc5nc6nc(C)c(Cc7ccc(C)cc7)c(C)n6n5)CC4)nn3c2C)cc1 (configuration not stated) | 92%
67 | Cc1ccc(Cc2c(C)nc3nc(SCC(=O)NCCN4CCCCC4)nn3c2C)cc1 | 56%
68 | Cc1ccc(Cc2c(C)nc3nc(SCC(=O)NCCN4CCSCC4)nn3c2C)cc1 | 79%
69 | Cc1ccc(Cc2c(C)nc3nc(SCC(=O)NCCN4CCNCC4)nn3c2C)cc1 | 51%
70 | Cc1ccc(Cc2c(C)nc3nc(SCC(=O)NCCN4CCCNCC4)nn3c2C)cc1 | < 50% (inactive)
71 | Cc1ccc(Cc2c(C)nc3nc(SCc4ccc(Cl)cc4)nn3c2C)cc1 | 52%
72 | Cc1ccc(Cc2c(C)nc3nc(SCC(=O)N4CCN(Cc5ccc(Cl)cc5)CC4)nn3c2C)cc1 | 44% (inactive)
73 | Cc1ccc(Cc2c(C)nc3nc(SCC(=O)NCCc4ccccc4)nn3c2C)cc1 | 40% (inactive)
74 | Cc1ccc(Cc2c(C)nc3nc(SCC(=O)NCCN4CCN(S(=O)(=O)c5ccc(C)cc5)CC4)nn3c2C)cc1 | < 50% (inactive)
75 | Cc1ccc(Cc2c(C)nc3nc(SCC(=O)NCCN4CCCC4)nn3c2C)cc1 | < 50% (inactive)
76 | Cc1ccc(Cc2c(C)nc3nc(SCC(=O)NCCN4CCCN(S(=O)(=O)c5ccccc5)CC4)nn3c2C)cc1 | 83%
77 | Cc1ccc(Cc2c(C)nc3nc(SCC(=O)NCC4CCN(C(=O)CSc5nc6nc(C)c(Cc7ccc(C)cc7)c(C)n6n5)CC4)nn3c2C)cc1 | 89%
